Here are results for 18 compounds from ChEMBL document CHEMBL3232927 (J Med Chem, 2014).

What is called IC50 is the point on the concentration scale where inhibition reaches its midpoint. Read a low IC50 as greater potency.

The nature of data set [1]: Retention time of the compound up to by LC/MS analysis. It is filed as physicochemical. An outline of the steps: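 Reversed-phase LC/MS on a C18 (ODS) column, 5 μm, 4.6 × 150 mm, flow 1 mL/min. Gradient from 56/44 to 98/2 methanol/water containing 15 mM NH4OAc over 15 min, then a final hold.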
The subject of data set [2] is MDA-MB-231. The data set can be described thus: Cytotoxicity against human MDA-MB-231 cells after 72 hrs by MTT assay. In kind it is functional, cell-based. As to conditions: MDA-MB-231, 72 h. The method in brief: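 MDA-MB-231 cells grown in MEM with 10% FBS and 1% pen/strep at 37 °C, seeded at 8000 cells/well in MEM with 5% FBS. 10 mM DMSO stocks were serially diluted in MEM/5% FBS: 1–10 000 nM for PTX-silicates, 0.1–1000 for DTX-silicates. Exposure 72 h, then MTT added and absorbance at 490 nm read at 60 min. IC50 from nonlinear regression of log concentration vs response; median of the IC50 distribution within the 95% confidence interval.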
On the technique in general: Formazan colour is commonly taken as a measure of viable cells.

Data set [3] in a line: Half life of the compound at C7 position in acetone-d6/D2O/CF3CO2H at 0.01 M by NMR spectroscopy analysis. In kind it is physicochemical. The method in brief:
(§1)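 Silicates dissolved in acetone/water 10:1 (v/v) containing 1% TFA (measured pH 1.2) at ambient temperature. Silicate ester cleavage followed over time by NMR spectroscopy.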

Data set [4] is described as follows: Half life of the compound at C2 position in acetone-d6/D2O/CF3CO2H at 0.01 M by NMR spectroscopy analysis. In kind it is physicochemical. An outline of the steps: as §1

As to `CC[Si](CC)(CC)O[C@@H](C(=O)O[C@H]1C[C@@]2(O)[C@@H](OC(=O)c3ccccc3)[C@@H]3[C@]4(OC(C)=O)CO[C@@H]4C[C@H](O)[C@@]3(C)C(=O)[C@H](OC(C)=O)C(=C1C)C2(C)C)[C@@H](NC(=O)c1ccccc1)c1ccccc1`, the Retention_time in data set [1] is recorded as 15.4 min. This compound also registered an IC50 in data set [2] of 0.22 µM.
Compound `CCCCCCCCO[Si](OCCCCCCCC)(OCCCCCCCC)O[C@H]1C[C@H]2OC[C@@]2(OC(C)=O)[C@H]2[C@H](OC(=O)c3ccccc3)[C@]3(O)C[C@H](OC(=O)[C@H](O)[C@@H](NC(=O)c4ccccc4)c4ccccc4)C(C)=C([C@@H](OC(C)=O)C(=O)[C@]12C)C3(C)C` displayed a Retention_time in data set [1] of 24.6 min. In addition, the IC50 in data set [2] is 0.29 µM. Besides, the t1/2 in data set [3] was 2.5 h.
In data set [1], `CCO[Si](OCC)(OCC)O[C@H]1C[C@H]2OC[C@@]2(OC(C)=O)[C@H]2[C@H](OC(=O)c3ccccc3)[C@]3(O)C[C@H](OC(=O)[C@H](O[Si](OCC)(OCC)OCC)[C@@H](NC(=O)c4ccccc4)c4ccccc4)C(C)=C([C@@H](OC(C)=O)C(=O)[C@]12C)C3(C)C` registered a Retention_time of 16.6 min. Moreover, the IC50 in data set [2] is 0.012 µM. Further, the t1/2 was determined as 0.0767 h in data set [4] and 0.55 h in data set [3].
`CCO[Si](OCC)(OCC)O[C@@H](C(=O)O[C@H]1C[C@@]2(O)[C@@H](OC(=O)c3ccccc3)[C@@H]3[C@]4(OC(C)=O)CO[C@@H]4C[C@H](O)[C@@]3(C)C(=O)[C@H](O)C(=C1C)C2(C)C)[C@@H](NC(=O)OC(C)(C)C)c1ccccc1` gave a Retention_time in data set [1] of 14.1 min. The compound further returned an IC50 in data set [2] of 0.0025 µM. The t1/2 in data set [4] was 0.183 h.
For `CCO[Si](O[C@@H](C(=O)O[C@H]1C[C@@]2(O)[C@@H](OC(=O)c3ccccc3)[C@@H]3[C@]4(OC(C)=O)CO[C@@H]4C[C@H](O)[C@@]3(C)C(=O)[C@H](OC(C)=O)C(=C1C)C2(C)C)[C@@H](NC(=O)c1ccccc1)c1ccccc1)(OC(C)(C)C)OC(C)(C)C`, in that order: 16.1 min, 0.26 µM and 200 h.
Taken in the same sequence, the figures for `CC(=O)O[C@H]1C(=O)[C@@]2(C)[C@H]([C@H](OC(=O)c3ccccc3)[C@]3(O)C[C@H](OC(=O)[C@H](O[Si](OC(C)C)(OC(C)C)OC(C)C)[C@@H](NC(=O)c4ccccc4)c4ccccc4)C(C)=C1C3(C)C)[C@]1(OC(C)=O)CO[C@@H]1C[C@@H]2O` were 15.4 min, 0.0042 µM and 2 h.
For `CCCCCCCCO[Si](OCCCCCCCC)(OCCCCCCCC)O[C@@H](C(=O)O[C@H]1C[C@@]2(O)[C@@H](OC(=O)c3ccccc3)[C@@H]3[C@]4(OC(C)=O)CO[C@@H]4C[C@H](O)[C@@]3(C)C(=O)[C@H](OC(C)=O)C(=C1C)C2(C)C)[C@@H](NC(=O)c1ccccc1)c1ccccc1`, in that order: 22.1 min, 0.007 µM and 0.2 h.
On to `CC(=O)O[C@H]1C(=O)[C@@]2(C)[C@H]([C@H](OC(=O)c3ccccc3)[C@]3(O)C[C@H](OC(=O)[C@H](O)[C@@H](NC(=O)c4ccccc4)c4ccccc4)C(C)=C1C3(C)C)[C@]1(OC(C)=O)CO[C@@H]1C[C@@H]2O` [PACLITAXEL], for which, in data set [1], the Retention_time is reported as 10.5 min. The same compound displayed an IC50 in data set [2] of 0.0056 µM.
`CC(=O)O[C@H]1C(=O)[C@]2(C)[C@@H](O[Si](OC(C)C)(OC(C)C)OC(C)C)C[C@H]3OC[C@@]3(OC(C)=O)[C@H]2[C@H](OC(=O)c2ccccc2)[C@]2(O)C[C@H](OC(=O)[C@H](O[Si](OC(C)C)(OC(C)C)OC(C)C)[C@@H](NC(=O)c3ccccc3)c3ccccc3)C(C)=C1C2(C)C` yielded a Retention_time in data set [1] of 18.9 min. The IC50 in data set [2] turned out to be 1.6 µM. Moreover, the t1/2 amounted to 2.17 h in data set [4] and 25 h in data set [3].
In data set [1], `CC(=O)O[C@H]1C(=O)[C@@]2(C)[C@H]([C@H](OC(=O)c3ccccc3)[C@]3(O)C[C@H](OC(=O)[C@H](O[Si](OC4CC(C)CCC4C(C)C)(OC4CC(C)CCC4C(C)C)OC4CC(C)CCC4C(C)C)[C@@H](NC(=O)c4ccccc4)c4ccccc4)C(C)=C1C3(C)C)[C@]1(OC(C)=O)CO[C@@H]1C[C@@H]2O` (stereo partly specified) showed a Retention_time of 24.5 min. For the same compound, the IC50 in data set [2] was 0.59 µM. Moreover, the t1/2 in data set [4] stood at 1150 h.
The compound `CCO[Si](OCC)(OCC)O[C@@H](C(=O)O[C@H]1C[C@@]2(O)[C@@H](OC(=O)c3ccccc3)[C@@H]3[C@]4(OC(C)=O)CO[C@@H]4C[C@H](O)[C@@]3(C)C(=O)[C@H](OC(C)=O)C(=C1C)C2(C)C)[C@@H](NC(=O)c1ccccc1)c1ccccc1` had a Retention_time in data set [1] of 13.8 min. In data set [2], this compound showed an IC50 of 0.0083 µM. This compound also yielded a t1/2 in data set [4] of 0.0617 h.
`CCO[Si](OCC)(OCC)O[C@H]1C[C@H]2OC[C@@]2(OC(C)=O)[C@H]2[C@H](OC(=O)c3ccccc3)[C@]3(O)C[C@H](OC(=O)[C@H](O)[C@@H](NC(=O)c4ccccc4)c4ccccc4)C(C)=C([C@@H](OC(C)=O)C(=O)[C@]12C)C3(C)C` yielded a Retention_time in data set [1] of 14.6 min. The compound also yielded an IC50 in data set [2] of 0.018 µM. This compound also registered a t1/2 in data set [3] of 0.5 h.
Compound `CC(=O)O[C@@]12CO[C@@H]1C[C@H](O)[C@@]1(C)C(=O)[C@H](O)C3=C(C)[C@@H](OC(=O)[C@H](O)[C@@H](NC(=O)OC(C)(C)C)c4ccccc4)C[C@@](O)([C@@H](OC(=O)c4ccccc4)[C@H]21)C3(C)C.O.O.O` [DOCETAXEL] displayed a Retention_time in data set [1] of 10.9 min. Moreover, in data set [2], the IC50 is 0.001 µM.
The compound `CCCCCCCCO[Si](OCCCCCCCC)(OCCCCCCCC)O[C@H]1C[C@H]2OC[C@@]2(OC(C)=O)[C@H]2[C@H](OC(=O)c3ccccc3)[C@]3(O)C[C@H](OC(=O)[C@H](O[Si](OCCCCCCCC)(OCCCCCCCC)OCCCCCCCC)[C@@H](NC(=O)c4ccccc4)c4ccccc4)C(C)=C([C@@H](OC(C)=O)C(=O)[C@]12C)C3(C)C` registered an IC50 in data set [2] of 0.28 µM. The t1/2 in data set [4] turned out to be 0.3 h; in data set [3], 3.33 h.
`CC(=O)O[C@H]1C(=O)[C@@]2(C)[C@H]([C@H](OC(=O)c3ccccc3)[C@]3(O)C[C@H](OC(=O)[C@H](O[Si](OC(C)=O)(OC(C)(C)C)OC(C)(C)C)[C@@H](NC(=O)c4ccccc4)c4ccccc4)C(C)=C1C3(C)C)[C@]1(OC(C)=O)CO[C@@H]1C[C@@H]2O` had a t1/2 in data set [4] of 0.583 h.
Take `CC(=O)O[C@@]12CO[C@@H]1C[C@H](O)[C@@]1(C)C(=O)[C@H](O)C3=C(C)[C@@H](OC(=O)[C@H](O[Si](OC(C)C)(OC(C)C)OC(C)C)[C@@H](NC(=O)OC(C)(C)C)c4ccccc4)C[C@@](O)([C@@H](OC(=O)c4ccccc4)[C@H]21)C3(C)C`: in data set [1], the Retention_time is 15.9 min. The IC50 in data set [2] was determined as 0.0002 µM. The same compound yielded a t1/2 in data set [4] of 4.33 h.
For `CCO[Si](O[C@@H](C(=O)O[C@H]1C[C@@]2(O)[C@@H](OC(=O)c3ccccc3)[C@@H]3[C@]4(OC(C)=O)CO[C@@H]4C[C@H](O)[C@@]3(C)C(=O)[C@H](O)C(=C1C)C2(C)C)[C@@H](NC(=O)OC(C)(C)C)c1ccccc1)(OC(C)(C)C)OC(C)(C)C`, in that order: 16.4 min, 0.43 µM and 226.67 h.
In the case of `CC(=O)O[C@H]1C(=O)[C@]2(C)[C@@H](O[Si](OC(C)C)(OC(C)C)OC(C)C)C[C@H]3OC[C@@]3(OC(C)=O)[C@H]2[C@H](OC(=O)c2ccccc2)[C@]2(O)C[C@H](OC(=O)[C@H](O)[C@@H](NC(=O)c3ccccc3)c3ccccc3)C(C)=C1C2(C)C`, in data set [1], the Retention_time came out at 16.4 min. In data set [2], this compound returned an IC50 of 0.26 µM. In data set [3], the t1/2 was found to be 28.33 h.
